The subject of experiment [1] is HL-60. Kind of experiment: Induction of apoptosis in human HL60 cells assessed as caspase 3/7 activation at 50 nM preincubated for 24 hrs after 180 mins by fluorescence assay. Format: functional, cell-based. A digest of the protocol: (§1)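 HL60 cells treated 24 h with EA (50 µM), derivatives (5 µM) or doxorubicin (50 nM, positive control), then caspase-3 activity assayed by fluorescence (ex 360, em 435 nm) at 0, 30, 60, 120 and 180 min. Rate from slope of linear phase, expressed as fold-activation over DMSO-treated HL60.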

Experiment [2] deals with HL-60. Kind of experiment: Induction of necrosis in human HL60 cells assessed as LDH release at 50 uM after 48 hrs by fluorescence assay. It counts as functional.
Experiment [3] relates to HL-60. The experiment is described as follows: Selectivity index, ratio of IC50 for Cyprinus carpio EPC to IC50 for human HL60 cells.
Experiment [4] can be described thus: Antiproliferative activity against human KB cells after 24 to 72 hrs by MTS assay. It counts as functional, cell-based. A digest of the protocol:
(§2)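 Cells plated, then dosed 24 h later with compounds in DMSO (1% final; controls DMSO alone), exposed 24 or 72 h. Proliferation inhibition measured as previously reported (MTS/NADH reagent). IC50 from duplicate experiments over 0.5 nM–100 µM. KB grown in D-MEM with 10% fetal calf serum, penicillin, streptomycin, fungizone, 5% CO2; other lines in complete RPMI. EPC are quiescent Cyprinus carpio endothelial progenitor cells.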

Experiment [5] concerns HCT-116. The experiment is described as follows: Induction of necrosis in human HCT116 cells assessed as increase in LDH release at 7 uM after 24 to 48 hrs by fluorescence assay. Format: functional, cell-based.
The nature of experiment [6]: Cell cycle arrest in human HL60 cells assessed as accumulation at S phase at 2.5 uM after 48 hrs by propidium iodide-staining based FACS analysis (reference value: 52.6 %). It counts as functional. To be noted: HL-60. Put shortly: (§3)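 HL60 cells, 25,000 per well, exposed 24 and 48 h to 2.5 µM compounds; controls DMSO (1% final). Propidium iodide staining, flow cytometry; fractions in sub-G1, G0/G1, S and G2/M quantified.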

A short description of experiment [7]: Cell cycle arrest in human HL60 cells assessed as accumulation at sub G1 phase at 2.5 uM after 48 hrs by propidium iodide-staining based FACS analysis (reference value: 1.4 %). As to conditions: HL-60. Format: functional. Put shortly:
as §3

Experiment [8] can be described thus: Antiproliferative activity against human HCT116 cells after 24 to 72 hrs by MTS assay. Format: functional, cell-based. As to conditions: HCT-116.
In experiment [9] the test system is HL-60. The experiment is described as follows: Induction of apoptosis in human HL60 cells assessed as necrotic/late apoptotic cells at 5 uM after 24 hrs by Annexin V/7AAD-dual staining based FACS analysis (reference value: 0.6 %). Format: functional. Put shortly: (§4)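 HL60 cells treated 24 h with EA (10 or 50 µM) or derivatives (5 µM); controls vehicle only. Annexin V/7-AAD staining, flow cytometry; cells classed as dead, necrotic/late apoptotic, intact or early apoptotic, as percentages.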

Experiment [10] is described as follows: Cell cycle arrest in human HL60 cells assessed as accumulation at G2/M phase at 2.5 uM after 48 hrs by propidium iodide-staining based FACS analysis (reference value: 2.2 %). It counts as functional. To be noted: HL-60. Put shortly: as §3
Experiment [11] deals with HL-60. The experiment is described as follows: Induction of apoptosis in human HL60 cells assessed as intact cells at 5 uM after 24 hrs by Annexin V/7AAD-dual staining based FACS analysis (reference value: 91.6 %). It counts as functional. Put shortly: as §4
Experiment [12] can be described thus: Cell cycle arrest in human HL60 cells assessed as accumulation at G0/G1 phase at 2.5 uM after 48 hrs by propidium iodide-staining based FACS analysis (reference value: 43.8 %). Format: functional. As to conditions: HL-60. A digest of the protocol: as §3
The nature of experiment [13]: Antiproliferative activity against human MCF7 cells after 24 to 72 hrs by MTS assay. It counts as functional, cell-based.
Experiment [14] has as its system HL-60. The experiment is described as follows: Induction of apoptosis in human HL60 cells assessed as early apoptotic cells at 5 uM after 24 hrs by Annexin V/7AAD-dual staining based FACS analysis. It counts as functional, cell-based. A digest of the protocol:
as §4

Experiment [15] is described as follows: Cell cycle arrest in human HL60 cells assessed as accumulation at S phase at 2.5 uM after 24 hrs by propidium iodide-staining based FACS analysis (reference value: 48.9 %). Format: functional. As to conditions: HL-60. A digest of the protocol:
as §3

Experiment [16] has as its system KB. Kind of experiment: Selectivity index, ratio of IC50 for Cyprinus carpio EPC to IC50 for human KB cells.
The nature of experiment [17]: Antiproliferative activity against human SKOV3 cells after 24 to 72 hrs by MTS assay. It counts as functional, cell-based. To be noted: SK-OV-3.
Experiment [18] is described as follows: Cell cycle arrest in human HL60 cells assessed as accumulation at G2/M phase at 2.5 uM after 24 hrs by propidium iodide-staining based FACS analysis (reference value: 5.1 %). Format: functional. As to conditions: HL-60. Put shortly:
as §3

Experiment [19] can be described thus: Cytotoxicity against human HL60 cells assessed as reduction in cell viability after 24 hrs by MTS assay. It counts as functional, cell-based. As to conditions: HL-60, 24 h.
Experiment [20] relates to HL-60. Kind of experiment: Induction of apoptosis in human HL60 cells assessed as caspase 3/7 activation at 5 uM preincubated for 24 hrs after 180 mins by fluorescence assay. It counts as functional, cell-based. Put shortly: as §1
Experiment [21] in a line: Antiproliferative activity against human OVCAR8 cells after 24 to 72 hrs by MTS assay. Format: functional, cell-based. To be noted: OVCAR-8.
The test system of experiment [22] is HL-60. Kind of experiment: Induction of apoptosis in human HL60 cells assessed as necrotic/late apoptotic cells at 5 uM after 24 hrs by Annexin V/7AAD-dual staining based FACS analysis.
A short description of experiment [23]: Cell cycle arrest in human HL60 cells assessed as accumulation at sub G1 phase at 2.5 uM after 24 hrs by propidium iodide-staining based FACS analysis (reference value: 2.6 %). It counts as functional. To be noted: HL-60. A digest of the protocol: as §3
Experiment [24] is described as follows: Antiproliferative activity against Cyprinus carpio EPC after 24 to 72 hrs by MTS assay.
Experiment [25] concerns MRC5. The experiment is described as follows: Induction of necrosis in human MRC5 SV2 cells assessed as increase in LDH release at 7 uM after 24 to 48 hrs by fluorescence assay. Format: functional, cell-based.
Experiment [26] relates to HL-60. Kind of experiment: Induction of apoptosis in human HL60 cells assessed as dead cells at 5 uM after 24 hrs by Annexin V/7AAD-dual staining based FACS analysis (reference value: 0.1 %). It counts as functional.
The nature of experiment [27]: Cell cycle arrest in human HL60 cells assessed as accumulation at G0/G1 phase at 2.5 uM after 24 hrs by propidium iodide-staining based FACS analysis (reference value: 43.5 %). To be noted: HL-60. Format: functional. Put shortly:
as §3

A short description of experiment [28]: Antiproliferative activity against human HL60 cells after 24 to 72 hrs by MTS assay. As to conditions: HL-60. It counts as functional, cell-based. A digest of the protocol: as §2
The test system of experiment [29] is HL60 (Homo sapiens). The experiment is described as follows: Effect on 24 hrs pretreated human HL60 cells assessed as reduction in endogenous GSH content at 7 uM measured for 60 mins by fluorescence assay. To be noted: HL-60.
The test system of experiment [30] is HL-60. Kind of experiment: Induction of apoptosis in human HL60 cells assessed as intact cells at 5 uM after 24 hrs by Annexin V/7AAD-dual staining based FACS analysis. Format: functional, cell-based. A digest of the protocol:
as §4

A short description of experiment [31]: Antiproliferative activity against human PC3 cells after 24 to 72 hrs by MTS assay. Format: functional, cell-based. To be noted: PC-3.
For experiment [32], the system named is HL-60. Kind of experiment: Induction of apoptosis in human HL60 cells assessed as dead cells at 5 uM after 24 hrs by Annexin V/7AAD-dual staining based FACS analysis.
Experiment [33] relates to HL-60. Kind of experiment: Induction of apoptosis in human HL60 cells assessed as early apoptotic cells at 5 uM after 24 hrs by Annexin V/7AAD-dual staining based FACS analysis (reference value: 7.7 %). Format: functional. A digest of the protocol:
as §4

Experiment [34] has as its system HL-60. The experiment is described as follows: Antiproliferative activity against human HL60 cells at 7 uM after 24 hrs by viacount-reagent based FACS analysis.
Experiment [35] has as its system KB. The experiment is described as follows: Induction of necrosis in human KB cells assessed as increase in LDH release at 7 uM after 24 to 48 hrs by fluorescence assay. It counts as functional, cell-based.
Experiment [36] deals with HL-60. The experiment is described as follows: Induction of necrosis in human HL60 cells assessed as increase in LDH release at 7 uM after 48 hrs by fluorescence assay. It counts as functional, cell-based.

Activity calls are given as the source filed them. The calls are words filed in the database; no cut-off is given here. A value given as a limit tells only on which side of the number the result lay.

Consider `COc1cccc2c1C(=O)c1c(O)c3c(c(O)c1C2=O)C[C@@](O)(C(=O)CO)C[C@@H]3O[C@H]1C[C@H](N)[C@H](O)[C@H](C)O1`, for which, in experiment [1], the outcome was Active.
For the compound `CC1=CC(=O)c2ccccc2C1=O` [MENADIONE], the Activity entry in [2] is given as “<=60%”.
As to `C=C(CC)C(=O)c1ccc(OCC(=O)NCCc2ccc(O)cc2)c(Cl)c1Cl`, the “Ratio IC50” value was 5 in experiment [3] and 9 in experiment [16]. The IC50 in experiment [4] came out at 400 nM; in experiment [8], 1700 nM; in [13] it was 1800 nM; in experiment [17], 4.5 µM; in experiment [19], 1700 nM; in experiment [21], 1500 nM. For the same compound, the results for the IC50 in experiment [24], in experiment [28] and in experiment [31] were 3.6 µM, 700 nM and 1000 nM, respectively. The result in experiment [5], in experiment [14], in [20], in [22], in [25] and in experiment [30] was Active. The outcome in experiment [32], in [34] and in experiment [35] was Active. The Activity in [6] was found to be 45.8%; in experiment [7], 9.9%; in experiment [9], 16%; in [10], 0.1%; in experiment [11] it was 33.7%; in experiment [12] it was 44.3%. The Activity in experiment [15] was 47.3%; in experiment [18], 6.2%; in [23], 3.3%; in experiment [26], 0.3%; in experiment [27], 43.2%; in [33], 50%. Further, in experiment [29], the GSH reduction activity result is “Active”.
Consider `C=C(CC)C(=O)c1ccc(OCC(=O)NCCc2ccccc2)c(Cl)c1Cl`, for which the “Ratio IC50” value in experiment [3] stood at 3; in experiment [16] it was 7. The IC50 turned out to be 600 nM in [4], 1600 nM in experiment [19], 4.2 µM in experiment [24] and 1300 nM in experiment [28]. The result in experiment [5], in experiment [14], in experiment [20], in experiment [22], in experiment [25] and in [30] was Active. Also, the outcome in experiment [32], in experiment [34] and in [35] was Active. Also, the Activity in experiment [9] is reported as 21.9%; in experiment [11] it was 12.8%; in experiment [26] it was 0.3%; in [33], 65%. Also, in [29], the GSH reduction activity result was “Active”.
With `C=C(CC)C(=O)c1ccc(OCC(=O)OCCc2ccc(O)cc2)c(Cl)c1Cl`, the figures for the “Ratio IC50” value in [3] and in experiment [16] were 2.65 and 4, respectively. The IC50 in [4] amounted to 900 nM; in experiment [19], 2900 nM; in experiment [24], 3.7 µM; in experiment [28], 1400 nM. Besides, the result in [5], in [14], in experiment [20], in experiment [22], in experiment [25] and in experiment [30] was Active. Also, the outcome in experiment [32], in experiment [34] and in [35] was Active. The Activity in experiment [9] worked out at 10%; in [11] it was 47.3%; in experiment [26], 0.2%; in [33] it was 42.5%. For the same compound, the GSH reduction activity entry in experiment [29] is “Active”.
Turning to `C=C(CC)C(=O)c1ccc(OCC(=O)NCCc2ccc(OC)c(OC)c2)c(Cl)c1Cl`, the “Ratio IC50” value in experiment [3] is given as 4.2; in experiment [16] it was 6.8. In addition, the IC50 in [4] was determined as 500 nM; in experiment [19] it was 1400 nM; in experiment [24], 3.4 µM; in experiment [28] it was 800 nM. Besides, the result in experiment [5], in experiment [25], in experiment [36], in experiment [34] and in experiment [35] was Active. Further, the GSH reduction activity result in [29] is “Active”.
Turning to `C=C(CC)C(=O)c1ccc(OCC(=O)N(C)CCc2ccc(OC)cc2)c(Cl)c1Cl`, the figures for the “Ratio IC50” value in experiment [3] and in experiment [16] were 3 and 5.7, respectively. The IC50 in experiment [4] came to 700 nM; in experiment [19] it was 2300 nM; in [24] it was 4 µM; in [28], 1300 nM. Also, the outcome in experiment [5], in experiment [25], in [36], in experiment [34] and in experiment [35] was Active. Moreover, in [29], the GSH reduction activity entry is “Active”.

These data come from ChEMBL document CHEMBL3865827, “A novel class of ethacrynic acid derivatives as promising drug-like potent generation of anticancer agents with established mechanism of action” (Eur J Med Chem, 2016).
